Test results from paper PMC10055171 (bioRxiv, 2023).
Several values for one entry are separate records, joined by “and”; a condition that tells them apart may be missing. Equal values may be shown once. Where a SMILES comes first, the peptide text is derived from it. The star is where a group is joined. Cbz = O=C(OCc1ccccc1)*

What was measured:
recombinant WT VCP [1] = molecular target: T1, recombinant WT VCP (Mus musculus, UniProt Q01853); format: biochemical; settings: for maximal increase of VCP activity / Maximum % Activity (95% CI): WT VCP; for maximal increase of VCP activity: increase over baseline; for Maximum % Activity (95% CI): 50 nM VCP, 62.5 μM ATP, Kinase-Glo; for recombinant WT VCP ATPase activity (in words): luciferase-based Kinase-Glo assay
Outline: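 Titration of activator concentrations against 50 nM His-tagged recombinant VCP, no cofactors, with 62.5 µM ATP. Buffer: 25 mM HEPES pH 7.5, 100 mM NaCl, 10 mM MgCl2, 2% DMSO. Incubated 1 h at 25°C, then 20 min with Kinase-Glo reagent at room temperature, read by luminescence. Fitted to a 3-parameter dose curve with profile-likelihood 95% CI; n=3 with 3 technical replicates.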

LD2 (aa442–806) VCP = LD2 (aa442–806) VCP (Homo sapiens, UniProt P55072); assay: ATPase activity of truncated LD2 VCP; format: biochemical; settings: 25 μM compound vs DMSO
ND1L (aa1–481) VCP = ND1L (aa1–481) VCP (Homo sapiens, UniProt P55072); assay: ATPase activity of truncated ND1L VCP; format: biochemical; settings: 25 μM compound vs DMSO
recombinant WT VCP [2] = molecular target: T1, recombinant WT VCP; assay: MESG-PNP; format: biochemical; settings: for increase in kcat: 25 μM activator compared with DMSO; for kcat (nmol Pi / nmol VCP / s) (95% CI): WT VCP with 25 μM compound
Outline: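 EnzCheck (MESG-PNP) phosphate-release assay: 50 nM recombinant VCP in ATPase buffer with 2% DMSO, 25 µM compound or DMSO, and various ATP concentrations. Absorbance at 360 nm followed for >15 min at 25°C. Phosphate was quantified from an on-plate standard curve. Initial velocities came from linear fits and were fitted to Michaelis-Menten with asymmetric profile-likelihood 95% CI.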

VCP (E578Q) = VCP (E578Q) (Mus musculus, UniProt Q01853, E578Q); assay: ATPase activity of VCP with D2 Walker B mutation; format: biochemical; settings: 25 μM activator vs DMSO
[3] = molecular target: N-ethylmaleimide-sensitive factor (NSF) (Homo sapiens, UniProt P46459); assay: ATPase activity of recombinant NSF; format: biochemical; settings: 25 μM activator, 50 nM NSF, 62.5 μM ATP
WT VCP + Ufd1/Nploc4 = WT VCP + Ufd1/Nploc4 (Mus musculus, UniProt Q01853); assay: Kinase-Glo ATPase assay of recombinant VCP with UFD1/NPLOC4 cofactors; format: biochemical; settings: for Maximum % Activity (95% CI) / EC50: WT VCP + Ufd1/Nploc4, 50 nM each, 62.5 μM ATP; for EC50: read-out: EC50 (μM) (95% CI)
Outline: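 50 nM His-tagged recombinant VCP was mixed with 50 nM co-purified UFD1/NPLOC4 complex (1:1 molar) in 25 mM HEPES pH 7.5, 100 mM NaCl, 10 mM MgCl2, 2% DMSO. Added 62.5 µM ATP and a range of activator concentrations, then incubated 1 h at 25°C. ATP remaining was read by Kinase-Glo luminescence after 20 min at room temperature. 3-parameter dose-curve fit with profile-likelihood 95% CI; n=3, 3 technical replicates.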

luciferase = assay: Luciferase counter-screen: Kinase-Glo without recombinant VCP; format: biochemical; settings: 62.5 μM ATP, increasing compound, no VCP
[4] = test system: CRISPR-Cas9 knock-in HeLa cells harboring R155H VCP expressing GFP-TDP-4FL; assay: Flow cytometry of GFP-TDP-4FL clearance, R155H knock-in HeLa; format: cell-based
[5] = test system: WT HeLa cells expressing GFP-TDP-4FL; assay: Flow cytometry of GFP-TDP-4FL clearance, wild-type HeLa; format: cell-based
[6] = test system: HeLa cells expressing myc-TDP-4FL; assay: Sequential extraction and immunoblot of soluble and insoluble TDP-4FL; format: cell-based
[7] = test system: HeLa cells expressing TDP-4FL; assay: Confocal immunofluorescence of intranuclear TDP-4FL inclusion morphology; format: cell-based
[8] = test system: CRISPR-Cas9 knock-in HeLa cells harboring A232E VCP expressing GFP-TDP-4FL; assay: Flow cytometry of GFP-TDP-4FL clearance, A232E knock-in HeLa; format: cell-based
[9] = test system: R155H/R155H mouse model of MSP; settings: cited from earlier work
drosophila model of MSP = settings: cited from earlier work
[10] = test system: HeLa cells expressing myc-TDP-43; assay: Immunofluorescence and immunoblot of myc-TDP-43 under proteasome inhibition; format: cell-based
Outline: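 For imaging, cells were fixed in 4% paraformaldehyde, permeabilised with 0.1% Triton X-100, stained with anti-myc and DAPI, and imaged by confocal microscopy. For blots, RIPA-soluble and urea-soluble fractions were separated at 100,000 x g, and 25-40 µg protein was immunoblotted with GAPDH as loading control.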

[11] = test system: HeLa cells expressing myc-TDP-4FL; assay: Anti-myc immunoprecipitation of insoluble TDP-4FL, ubiquitin immunoblot; format: cell-based; settings: MG132 treatment, immunoprecipitation of insoluble fraction
Outline: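 Sequential extraction: RIPA, then 100,000 x g for 30 min at 4°C, then urea/thiourea/CHAPS buffer. The urea-soluble fraction was diluted in TBST containing 100 mM NEM and 5 mM EDTA and incubated overnight at 4°C with anti-c-Myc magnetic beads. Elution was in Laemmli buffer with 0.5 mM DTT, 10 min at 99°C, followed by immunoblotting with IR-dye detection.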

[12] = 5μM UP109 + CHX 4 hours after MG132, vs CHX only
[13] = CB5083 + CHX 6 hours after 3 hours MG132

Chain of LD2 (aa442–806) VCP (P55072 442-806): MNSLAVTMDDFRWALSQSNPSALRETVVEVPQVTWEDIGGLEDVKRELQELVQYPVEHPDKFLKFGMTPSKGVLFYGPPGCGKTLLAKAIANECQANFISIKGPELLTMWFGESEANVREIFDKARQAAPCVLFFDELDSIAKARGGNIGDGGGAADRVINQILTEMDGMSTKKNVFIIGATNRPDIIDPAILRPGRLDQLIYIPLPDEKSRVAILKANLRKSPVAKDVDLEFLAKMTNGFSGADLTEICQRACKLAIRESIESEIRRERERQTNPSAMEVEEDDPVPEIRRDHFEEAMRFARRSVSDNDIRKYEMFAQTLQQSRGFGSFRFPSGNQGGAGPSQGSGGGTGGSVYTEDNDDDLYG
Chain of ND1L (aa1–481) VCP (P55072 1-481): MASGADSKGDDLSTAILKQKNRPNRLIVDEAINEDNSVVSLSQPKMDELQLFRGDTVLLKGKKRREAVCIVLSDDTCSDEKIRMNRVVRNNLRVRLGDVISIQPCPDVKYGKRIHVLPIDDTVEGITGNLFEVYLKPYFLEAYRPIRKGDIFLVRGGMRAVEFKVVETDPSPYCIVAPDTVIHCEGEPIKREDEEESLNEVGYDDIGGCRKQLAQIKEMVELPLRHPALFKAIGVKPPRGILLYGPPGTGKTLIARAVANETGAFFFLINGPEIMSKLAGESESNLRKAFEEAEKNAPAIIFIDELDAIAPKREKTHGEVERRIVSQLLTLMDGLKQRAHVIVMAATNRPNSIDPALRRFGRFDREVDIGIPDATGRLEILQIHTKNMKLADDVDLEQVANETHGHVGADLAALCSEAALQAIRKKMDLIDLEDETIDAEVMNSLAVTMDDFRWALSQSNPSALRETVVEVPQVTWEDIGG
Chain of VCP (E578Q) (Q01853 whole entry E578Q): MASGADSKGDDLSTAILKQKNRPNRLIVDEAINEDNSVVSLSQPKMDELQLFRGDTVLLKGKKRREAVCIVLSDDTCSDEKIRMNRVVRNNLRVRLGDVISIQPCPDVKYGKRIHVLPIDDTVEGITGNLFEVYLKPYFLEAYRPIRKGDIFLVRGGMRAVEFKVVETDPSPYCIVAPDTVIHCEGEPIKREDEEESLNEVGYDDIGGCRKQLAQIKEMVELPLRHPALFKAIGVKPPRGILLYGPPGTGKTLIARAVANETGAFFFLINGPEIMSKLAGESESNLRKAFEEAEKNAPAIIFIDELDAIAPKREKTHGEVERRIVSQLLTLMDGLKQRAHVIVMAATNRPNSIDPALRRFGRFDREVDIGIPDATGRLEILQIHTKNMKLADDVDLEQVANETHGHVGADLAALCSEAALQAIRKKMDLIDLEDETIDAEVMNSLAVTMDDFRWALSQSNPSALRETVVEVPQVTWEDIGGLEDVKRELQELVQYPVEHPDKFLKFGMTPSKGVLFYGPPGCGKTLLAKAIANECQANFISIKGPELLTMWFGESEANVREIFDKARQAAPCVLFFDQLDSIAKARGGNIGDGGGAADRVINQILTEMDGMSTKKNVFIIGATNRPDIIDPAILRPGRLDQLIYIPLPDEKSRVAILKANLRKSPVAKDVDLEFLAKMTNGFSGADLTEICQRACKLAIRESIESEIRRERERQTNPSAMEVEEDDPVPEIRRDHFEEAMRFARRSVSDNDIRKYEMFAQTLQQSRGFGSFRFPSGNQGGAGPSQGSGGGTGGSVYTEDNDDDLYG
Chain of N-ethylmaleimide-sensitive factor (NSF) (P46459 whole entry): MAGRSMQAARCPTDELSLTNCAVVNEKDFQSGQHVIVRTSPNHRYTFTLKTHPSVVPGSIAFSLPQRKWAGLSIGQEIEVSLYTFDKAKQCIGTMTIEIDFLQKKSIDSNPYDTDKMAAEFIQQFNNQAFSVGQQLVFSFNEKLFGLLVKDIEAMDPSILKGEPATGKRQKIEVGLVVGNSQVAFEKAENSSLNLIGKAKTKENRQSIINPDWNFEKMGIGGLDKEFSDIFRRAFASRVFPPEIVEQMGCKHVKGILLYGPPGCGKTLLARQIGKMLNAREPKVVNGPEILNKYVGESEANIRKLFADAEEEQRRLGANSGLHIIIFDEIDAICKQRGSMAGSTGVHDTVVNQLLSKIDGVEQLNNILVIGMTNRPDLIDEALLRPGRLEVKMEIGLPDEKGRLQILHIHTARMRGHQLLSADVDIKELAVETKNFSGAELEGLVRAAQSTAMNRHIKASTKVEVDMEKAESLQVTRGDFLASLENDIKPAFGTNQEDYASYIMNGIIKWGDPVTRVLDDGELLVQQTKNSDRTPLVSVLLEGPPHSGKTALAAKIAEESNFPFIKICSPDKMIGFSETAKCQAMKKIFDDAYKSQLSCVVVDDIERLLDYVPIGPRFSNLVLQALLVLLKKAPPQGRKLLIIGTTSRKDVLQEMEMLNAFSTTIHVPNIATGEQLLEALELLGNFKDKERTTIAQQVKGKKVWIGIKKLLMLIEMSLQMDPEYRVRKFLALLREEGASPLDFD
Chain of WT VCP + Ufd1/Nploc4 (Q01853 whole entry): as the sequence (Q01853 whole entry E578Q) above, with Q578E counted along it
Chain of WT VCP + Ufd1/Nploc4 (Q92890 whole entry partner): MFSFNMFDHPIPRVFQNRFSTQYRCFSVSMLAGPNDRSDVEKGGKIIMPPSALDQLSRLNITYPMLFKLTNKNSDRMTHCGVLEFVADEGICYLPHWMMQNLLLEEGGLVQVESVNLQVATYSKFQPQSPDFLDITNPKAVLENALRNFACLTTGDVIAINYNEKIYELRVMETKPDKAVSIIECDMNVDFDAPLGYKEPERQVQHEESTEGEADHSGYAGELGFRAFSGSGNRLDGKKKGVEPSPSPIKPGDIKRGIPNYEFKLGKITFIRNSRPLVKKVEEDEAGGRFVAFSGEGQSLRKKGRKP
Chain of WT VCP + Ufd1/Nploc4 (Q8TAT6 whole entry partner): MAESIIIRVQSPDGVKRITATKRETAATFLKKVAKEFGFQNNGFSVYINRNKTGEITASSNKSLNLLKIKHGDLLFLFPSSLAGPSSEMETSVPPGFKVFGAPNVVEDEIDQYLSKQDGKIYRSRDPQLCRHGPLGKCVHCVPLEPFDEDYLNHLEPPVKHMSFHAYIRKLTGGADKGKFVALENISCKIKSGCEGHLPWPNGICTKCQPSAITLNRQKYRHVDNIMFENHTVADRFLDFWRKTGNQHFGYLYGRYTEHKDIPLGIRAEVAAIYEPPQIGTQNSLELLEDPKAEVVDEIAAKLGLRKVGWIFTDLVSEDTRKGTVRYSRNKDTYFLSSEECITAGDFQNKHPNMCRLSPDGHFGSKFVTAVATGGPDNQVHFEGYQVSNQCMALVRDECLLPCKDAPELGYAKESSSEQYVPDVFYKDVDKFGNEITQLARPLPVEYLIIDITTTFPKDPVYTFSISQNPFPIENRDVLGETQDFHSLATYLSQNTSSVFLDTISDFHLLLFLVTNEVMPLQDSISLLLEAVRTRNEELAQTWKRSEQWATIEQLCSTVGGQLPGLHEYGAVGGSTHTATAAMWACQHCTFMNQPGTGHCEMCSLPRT
T1 sequence (Q01853 whole entry): as the sequence (Q01853 whole entry E578Q) above, with Q578E counted along it

Row | maximal increase of VCP activity (recombinant WT VCP [1]) [%] | Maximum % Activity (95% CI) (recombinant WT VCP [1]) | ATPase activity of ND1L construct (ND1L (aa1–481) VCP) | increase in kcat (recombinant WT VCP [2]) | Maximum % Activity (95% CI) (WT VCP + Ufd1/Nploc4) | EC50 (WT VCP + Ufd1/Nploc4) [µM] | luciferase activity inhibition (luciferase) | SMILES | recombinant WT VCP ATPase activity (in words) (recombinant WT VCP [1]) | ATPase activity of LD2 construct (LD2 (aa442–806) VCP) | kcat (nmol Pi / nmol VCP / s) (95% CI) (recombinant WT VCP [2]) | ATPase activity of VCP E578Q (inactive D2, active D1) (VCP (E578Q)) | NSF ATPase activity compared to DMSO [3] | other results
1 | 97 | 197.4 (189.8, 206.1) % | did not inhibit the ATPase activity | 100% | 175.3 (164.6, 188.0) % | 13.4 | did not inhibit luciferase activity | COCCNC(=O)NC(=O)COC(=O)c1cc([N+](=O)[O-])ccc1Sc1nc(C)cs1 [UP109] | significantly increased recombinant WT VCP ATPase activity | significantly increased ATPase activity | 0.489 nmol Pi / nmol VCP / s and 0.489 (0.459, 0.520) nmol Pi / nmol VCP / s | decreased ATPase activity, though less than UP158 and UP163 and not significantly | No compound significantly increased ATPase activity | integrated fluorescence intensity (GFP-TDP-4FL) ([4]; 5μM UP109 + CHX vs CHX only): significantly decreased integrated fluorescence intensity; integrated fluorescence intensity (GFP-TDP-4FL) ([5]; 5μM UP109 + CHX 4 hours after 17 hours MG132, vs CHX only): significantly decreased; integrated fluorescence intensity (GFP-TDP-4FL) ([5]; 20μM UP109 + CHX 4 hours after 17 hours MG132): further reduced; insoluble TDP-4FL levels [6, 12]: significant decrease in insoluble TDP-4FL levels; soluble TDP-4FL levels [6, 12]: increase in soluble TDP-4FL levels; TDP-4FL aggregate morphology ([7]; 5μM UP109 + CHX 4 hours after MG132): appeared to be smaller and in some cases revert to small anisosomes; integrated fluorescence intensity (GFP-TDP-4FL) ([8]; 5μM UP109 + CHX vs CHX only): significantly decreased integrated fluorescence intensity
2 | 104 | 204.0 (189.2, 223.3) % | did not inhibit the ATPase activity | more than 50% | 151.8 (144.7, 160.7) % | 8.9 | did not inhibit luciferase activity | O=C(OCCN(C1=NS(=O)(=O)c2ccccc21)c1ccc(Cl)cc1)c1ccco1 [UP163] | significantly increased recombinant WT VCP ATPase activity | significantly increased ATPase activity | 0.366 nmol Pi / nmol VCP / s and 0.366 (0.335, 0.401) nmol Pi / nmol VCP / s | significantly decreased ATPase activity | No compound significantly increased ATPase activity | change in EC50 with UN compared to without UN (WT VCP + Ufd1/Nploc4; recombinant UN 1:1 molar ratio with VCP): no change in EC50
3 | 50 | 150.3 (146.6, 154.3) % | did not inhibit the ATPase activity | more than 50% | 152.1 (143.2, 164.4) % | 14.3 | did not inhibit luciferase activity | Clc1ccc2[nH]c3c(N4CCC5(CC4)OCCO5)ncnc3c2c1 [UP158] | significantly increased recombinant WT VCP ATPase activity | significantly increased ATPase activity | 0.356 nmol Pi / nmol VCP / s and 0.356 (0.320, 0.396) nmol Pi / nmol VCP / s | significantly decreased ATPase activity | No compound significantly increased ATPase activity | –
4 | – | – | – | – | – | – | – | Cc1cc2c(C(N)=O)cccc2n1-c1nc2c(c(NCc3ccccc3)n1)COCC2 [CB5083] | – | – | – | – | – | integrated fluorescence intensity (GFP-TDP-4FL) [4, 13]: greater integrated fluorescence intensity compared to CHX only treatment; integrated fluorescence intensity (GFP-TDP-4FL) ([5]; WT cells, CB5083 + CHX 6 hours after 3 hours MG132): significantly higher than CHX only treatment; markers of muscle pathology [9]: improved markers of muscle pathology; insoluble TDP-4FL protein [6, 13]: residual amounts of insoluble TDP-4FL protein; soluble TDP-4FL protein [6, 13]: significant decrease in soluble TDP-4FL protein; TDP-4FL aggregate morphology [7, 13]: residual irregularly shaped intranuclear TDP-4FL aggregates; integrated fluorescence intensity (GFP-TDP-4FL) [8, 13]: greater integrated fluorescence intensity compared to CHX only treatment; altered mitochondrial morphology caused by VCP variants (drosophila model of MSP): reversed
5 | – | – | – | – | – | – | – | CC(C)C[C@@H](C=O)NC(=O)[C@H](CC(C)C)NC(=O)[C@H](CC(C)C)NC(=O)OCc1ccccc1 [MG132] (Cbz-Leu-Leu-Leu-aldehyde) | – | – | – | – | – | insoluble TDP-4FL ([6]; 4μM MG132 for 0, 3, or 6 hours): increase in insoluble TDP-4FL; soluble TDP-4FL ([6]; 4μM MG132 for 0, 3, or 6 hours): decrease in soluble TDP-4FL; TDP-43 nuclear morphology ([10]; 4μM MG132): formation of coarse nuclear punctae; insoluble TDP-43 protein ([10]; 4μM MG132 for 0, 3, or 6 hours): increase in insoluble TDP-43 protein; soluble TDP-43 protein ([10]; 4μM MG132 for 0, 3, or 6 hours): reduction in soluble TDP-43 protein; ubiquitination of insoluble myc-TDP-4FL [11]: ubiquitination of TDP-4FL protein; TDP-4FL inclusion morphology ([7]; 4μM MG132, 3 or 6 hours): coalesced into larger, irregularly shaped aggregates

Row | SMILES | maximal increase of VCP activity (recombinant WT VCP [1]) [%] | Maximum % Activity (95% CI) (recombinant WT VCP [1]) | ATPase activity of ND1L construct (ND1L (aa1–481) VCP) | increase in kcat (recombinant WT VCP [2]) | Maximum % Activity (95% CI) (WT VCP + Ufd1/Nploc4) | EC50 (WT VCP + Ufd1/Nploc4) [µM] | luciferase activity inhibition (luciferase) | recombinant WT VCP ATPase activity (in words) (recombinant WT VCP [1]) | ATPase activity of LD2 construct (LD2 (aa442–806) VCP) | kcat (nmol Pi / nmol VCP / s) (95% CI) (recombinant WT VCP [2]) | ATPase activity of VCP E578Q (inactive D2, active D1) (VCP (E578Q)) | NSF ATPase activity compared to DMSO [3] | other results
6 | O=C(CSc1nc2ccccc2c(=O)n1NC(=O)c1ccccc1)c1ccc(Cl)cc1 [UP12] | 39 | 139.0 (131.9, 149.0) % | only compound to increase ATPase activity | about 25% | 124.6 (119.8, 130.2) % | 0.648 | did not inhibit luciferase activity | significantly increased recombinant WT VCP ATPase activity | significantly increased ATPase activity | 0.309 nmol Pi / nmol VCP / s and 0.309 (0.269, 0.356) nmol Pi / nmol VCP / s | seemed to increase ATPase activity, though not significantly | No compound significantly increased ATPase activity | –
